System: MS2 coat protein
Assay: apparent Kd, MS2 coat protein; higher = weaker binding; RNA-MaP array; FMN 200 µM where present
How it was run: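 Apparent Kd: the median of filtered binding-curve fits from single clusters. Designs were transcribed on Illumina sequencing-chip clusters by stalled E. coli RNA polymerase and titrated with SNAP-549-labelled MS2 coat protein from 0.7 or 1.5 nM, doubling to 3 µM, in 100 mM Tris-HCl pH 7.5, 80 mM KCl, 4 mM MgCl2, BSA, DTT, yeast tRNA and Tween-20. Each series ran without and then with constant ligand, and green signal was normalised to red-channel RNA signal and control-cluster median Fmax.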

[1] = designed as: OFF switch for flavin mononucleotide, no ligand
[2] = ligand present: flavin mononucleotide, designed as: OFF switch for flavin mononucleotide
[3] = designed as: ON switch for flavin mononucleotide, no ligand
[4] = ligand present: flavin mononucleotide, designed as: ON switch for flavin mononucleotide

Row | Sequence | apparent Kd [1] [nM] | apparent Kd [2] [nM] | apparent Kd [3] [nM] | apparent Kd [4] [nM]
1 | CUUCGACAUGAGGAUCACCCAUGUCAGGAUAUUGUGUAUCGGGUUUUUUACGGAAAGGCGAGAAGGGAUGUGUG | 27.6 | 22.3 |  | 
2 | AAAACGUGAGGAUAUCCAAUAUAUGACAUGAGGAUCACCCAUGUUUCCACUCGUACCUCCGGAGAAGGCACAAUUU | 51.2 | 41.7 |  | 
3 | UUAUUAUAUGUAGGAUAUGCAUAUUAUUAUUAUGCAGAAGGACAUGAGGAUCACCCAUGUAUAUUGUUGUUGUAUAUUAUAUAU | 25.1 | 30.4 |  | 
4 | CGUACCAUGUAGAAGGCAUAUCUCAAAGAGAUAUGAGGAUAUACAUGAGGAUCACCCAUGUAAAUGUACUCCAGGAAACUGGAA | 47.8 | 222 |  | 
5 | AAGAAGAACGCAGGAUAUCUCACCCAUGUAAGAAGAGAAGGGCGACAUGAGGAUCACCCAUGUCAACAUGAGGAUCACCCAUGU | 59.6 | 88.9 |  | 
6 | AGCGUGUAAGGAUAUACGUCGGAUAGCGAAUGCUGUCCGUAGUAGAAGGUACAUGAGGAUCACCCAUGUGUCCA | 25.1 | 94.1 |  | 
7 | GGUGUGAGGCAGGAUAUGCUAUAUGUUAGUAAUGCAGAAGGGUCUACAUGAGGAUCACCCAUGUGUGCGGUUGA | 90.5 | 394 |  | 
8 | UGCAUGUAAGGAUAUGCAUCCGCCGACGUCCCGGCGGCACAGCAGAAGGUACAUGAGGAUCACCCAUGUGUCCC | 28.8 | 155 |  | 
9 | AACUUCCCGUCAGGAUAUCGCCGUAGGUCCUCGGGUCUCGCCGUCAUACAUGAGGAUCACCCAUGUGAGAAGGGACGGGAUUCA | 21.8 | 117 |  | 
10 | UGUGUGUGGGCAGGAUAUGCAUGAAUAUAUAUGAUGUAGUGUGAUGUAACAUGAGGAUCACCCAUGUAGAAGGGCCGGUGUAUG | 145 | 234 |  | 
11 | GACGGUGAUGUAGGAUAUACGCUGGAAUACAGCGUAGAAGGACAUGAGGAUCACCCAUGUAAAGUGUCUCUAAAUAACACCGUC | 21.5 | 47.2 |  | 
12 | UGGUGUGAGCUAUCACAUGACUGGGAGGAUAUGACAUGAGGAUCACCCAUGUGGGAUCUAAAUUGUCAGAAGGCUCGAUCUGGG | 750 | 208 |  | 
13 | UCCCUAAGGCGGACCGACCAUACAUGAGGAUCACCCAUGUCGAGAAGGUGCUCACGGGUGGGUGGCAAGGAUAUCGGGUCGGAA |  |  | 69.8 | 36.5
14 | AACAUACAUGAGGAUCACCCAUGUUCCGGCAGGACAGGAUAUACAUCGAAAGUGUUAUAAGUAGAAGGGUCAUAAA |  |  | 77.8 | 71.2
15 | CCUUGACAUGAGGAUCACCCAUGUGAGGAUAUAGAAUACUUCAUACACUGACCUCCUUCUAGAAGGCACAUCUC | 15.3 | 15.1 |  | 
16 | AUCAGCACGUGAGGAUAUGCGUUACUGCGAAAGCAGUACGGUAAGAUCACAUGAGGAUCACCCAUGUAGAAGGCACGAGCUGAU | 16.6 | 36.9 |  | 
17 | CCUUUGAAGAUCCUAGAUUUCGACAUGAGGAUCACCCAUGUGCAGGAUAUCGUGCCAGUGAUGUGCGAGAAGGGCAGUCUCUGC | 50.8 | 55 |  | 
18 | GCUGUCGCAUGAGGAUAUGGUCUGCUUUGCAGACCAGAAGGCAUGUCAAUAGACAUGAGGAUCACCCAUGUAGUUAAGACAGCA |  |  | 766 | 46.6
19 | UGUUCUAUGUAGAAGGCCCAUAUCUGUUUUUAGGGAGGAUAUACAUGAGGAUCACCCAUGUGUAGAGCUGGUGGACUGGUCAGC | 13.7 | 40.1 |  | 
20 | CUAAUGUAGACAGGAUAUCCUGGACAUGAGGAUCACCCAUGUGCAUAAAAUGGAGAAGGGUCACGGAGGCCCUGUGGGCAGGGU |  |  | 46.3 | 9.9
21 | AUUAUUUUCGAAGGAUAUGGAUACAUGAGGAUCACCCAUGUAUAAAAUGUGAUCAAUUAUAUGAUCCAGAAGGUCGUUGUUUAU | 80.8 | 257 |  | 
22 | UUAUUUAUGCAAGGAUAUCAAUUAUAUAGACGUCCUACAUGAGGAUCACCCAUGUUUAGUUUUUUUGAGAAGGUGCAUUGUCGG |  |  | 43.1 | 31.1
23 | GCCCGGGCAGGAUAUGCCCGGGCGCACAUGAGGAUCACCCAUGUGGCCCUGUGCCGUCCGGCAGAAGGGCCCGGGC | 90.1 | 87.4 |  | 
24 | AGUGGCUACACAGGAUAUCCCAGCCUCUUGGUGGGAGAAGGGUGAGGUCAGAGACAUGAGGAUCACCCAUGUCUUACAGGAGGA |  |  | 15.8 | 8.33

Row | Sequence | apparent Kd [1] [nM] | apparent Kd [2] [nM] | apparent Kd [3] [nM] | apparent Kd [4] [nM]
25 | AUAGUGCGCGAGAAGGACGUACCACAUGAGGAUCACCCAUGUGUGGUACGUAGGAUAUUGCACAUGAGGAUCACCCAUGUGGAU |  |  | 19.5 | 34.6
26 | CUUAUGUGAGGAUAUCAGUAGUAAAAAAAUAAAAUUACUACUGAGAAGGCACAUGAGGAUCACCCAUGUGCCUC | 14.4 | 13.4 |  | 
27 | AAUAUUUAUUGAGGAUAUUCAUACACUGUAUACGGAGAAGGCAAUCAAUCAUGAGGACAUGAGGAUCACCCAUGUUGUGACCAU |  |  | 10.7 | 9.69
28 | CUCUUGGCAGGAUAUGCUUUUUUAGACAUGAGGAUCACCCAUGUGAUGAAUAUUGGGUUCGCAGAAGGGCCUGAAU | 54.1 | 48.3 |  | 
29 | GUCGGAAACGACAAAAGUAGCAUACGAGAAGGCUGAUCCAAGACAUGAGGAUCACCCAUGUAGUUAGAGGAUAUUGGAUGCUAC |  |  | 63.8 | 10.7
30 | GUCAUUAAACAGAAGGUGUAGUACAUGAGGAUCACCCAUGUAUAACUAACUAAAUUUGUAAUUAACAAGGAUAUGUACUAAUCG |  |  | 6.58 | 6.63
31 | UUGGACGUCGUAGGAUGUGUAGGAUAUUCCUACAUGAGGAUCACCCAUGUUGACAUGGAAGAAGGACAGAAGGACGAUGUCCAU |  |  | 386 | 12.9
32 | GUGCACACUCGAGGAUAUCGGAGUUUUCUCCUUCGAGAAGGCGAUUCGUGCCGUGUUAUUCUGGACAUGAGGAUCACCCAUGUG |  |  | 110 | 36.5
33 | GCUGACGAUGUAGGAUAUCUCGACGAUAAGUCGAGAGAAGGACAUGAGGAUCACCCAUGUAUCUCAACGUCAGCGAGGAAACUC | 16.4 | 20.4 |  | 
34 | GCGUUAAAGAUCCAUUUUUACAACAUGAGGAUCACCCAUGUGCAGGAUAUCGAAUGUUUUAUAUUCGAGAAGGGCAAUUUCCGC | 70.3 | 99.3 |  | 
35 | CCAUGGCAUGUAGGAUAUGUCUGACAAAGUCAGACAGAAGGACAUGAGGAUCACCCAUGUAAUGGAAAACCAAUAUAGCCAUGG | 7.62 | 11.3 |  | 
36 | AGAAACCGAGGAUAUACAUGAGGAUCACCCAUGUCAAGCGGCAUCUACCGAACCUUCUGUAGAAGGCGGAAAAC | 19.9 | 22.9 |  | 
37 | AGAUAACACCAGAAGGACAUGAGGAUCACCCAUGUAGGAUAUGGGCAUCACUCGAGAAAGAAAAGACCAAGUGGACACAUGGUC |  |  | 147 | 11
38 | UACAUGAGGAUCACCCAUGUUUUGUCGUGUAUGGUAUUUAUCUAGGAUAUCAUUUUAUUUAGUUAUGAGAAGGAGAAUAUUAAU | 28.9 | 34.4 |  | 
39 | GGUGGUGUCCGAGGAUAUCGUUAGGCGUUGUUGCGAGAAGGCGGACAUGAGGAUCACCCAUGUUUGAUAAAAGAGGAGGUUGUG | 86.1 | 130 |  | 
40 | AACAAGCAAGGAUAUACAUGAGGAUCACCCAUGUCGUCUAAACGUACAUGCUACUCUUGUAGAAGGUGCAAAAU | 129 | 537 |  | 
41 | GCAACGCCUGACAUGAGGAUCACCCAUGUUAGAUUGUUAUGUCAGGAUAUUGUCUCGAAACGAGAUGAGAAGGGAUAUGUUGCU |  |  | 997 | 61.2
42 | CUCUUGUGAGGAUAUCAGUAGUAAAAAAAUAAAAUUACUACUGAGAAGGCACAUGAGGAUCACCCAUGUCUUUC | 211 | 158 |  | 
43 | CAGCAAUGUGAGAAGGCUGCUCCGAUAAGGAGCAGAGGAUAUUACAUGAGGAUCACCCAUGUAUGAACCAAUAGCUGAAAUAAA | 6.01 | 28.3 |  | 
44 | CUCGUUAUGUUAGGAUAUGAUGCAUCCCGAUAAUCAGAAGGAACAUGAGGAUCACCCAUGUGACAUUUGGUGAAUACAAGCCAG | 6.79 | 7.96 |  | 
45 | ACACUACAUGAGGAUCACCCAUGUCAGGAUAUCGAUAUCACAACUCAUCAACCUCACUCGAGAAGGGACACAUA | 24 | 23.8 |  | 
46 | GUUGGCUGAGGAUAUGCUUGCAUGCUUUUGUGUUGCGGGUGACAUGAGGAUCACCCAUGUAGAAGGUGGUCGGC | 1040 | 817 |  | 
47 | GGUGGACAUGAGGAUCACCCAUGUGAGGAUAUCGGCUAUCUACUCGCUGACGGCUGCUCGAGAAGGCGCAUUGU | 62.1 | 58.8 |  | 
48 | AGUUCACAUGAGGAUCACCCAUGUCAGGAUAUCGACUGAACAGCUUCGGCUGUUCAGUCGAGAAGGGACAAUUA | 46.5 | 104 |  | 
